Bioassay records from PubChem BioAssay.
Wnt act: activates Wnt/beta-catenin signaling in a reporter cell assay | activator, plate reader | activation, % at 9.35 µM | 300,000 tested, 1.2% active; in the data active = activation above about 30%, passing the limit was not always enough; inconclusive = no clear call, values can overlap the other calls
esBAF inh: blocks esBAF chromatin remodeling in mouse ES cells | Bmi1-luciferase knock-in reporter, 24 h; 100% = twice the neutral-well signal | reporter increase, % at 12.5 µM | 350,000 tested, 2% active; in the data active = activation above about 40%; inconclusive = no clear call, values can overlap the other calls;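 also: a rise in the Bmi1 reporter signal indicates esBAF inhibition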
MITF act: activators of MITF-driven TRPM1 promoter activity in SK-MEL-5 cells | SK-MEL-5 TRPM1-promoter luciferase, 24 h; % of positive control, neutral wells = 0 | activation, % at 12.5 µM | 300,000 tested, 0.75% active;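 active = mean activation of at least 80% with every replicate also reaching 80%; inconclusive = mean reaches 80% but some replicate falls short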
XiGFP reactiv: reactivates the inactive X chromosome in mouse fibroblasts; activation, % at 7.58 µM; 360,000 tested, 0.055% active; XiGFP mouse fibroblasts, % GFP-positive cells imaging, 3 d; cells co-treated with 5-aza-dC sensitizer; scaled so ellipticine positive control = 100%; AID 743238;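 active = mean normalized replicate activation at least 10% and every replicate at or above 10%; inconclusive = only one of the two criteria met; inactive = mean below 10% and not all replicates reach 10%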
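Assay system – SV40-immortalized XiGFP fibroblast cells, line 68-5-11 · Buffer or medium – DMEM supplemented with 5-aza-dC as sensitizing agent · Dosing – one concentration, pinned · Benchmarks – positive control ellipticine, 6 µM final · Times – 3 days compound exposure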
Vif imaging: inhibitors of HIV Vif | HEK293T cells, Vif self-association by quenched fluorescence, imaging, 24 h | inhibition, % at 7.49 µM | 340,000 tested, 0.35% active | AID 602346; in the data active = inhibition above about 50%, passing the limit was not always enough; inconclusive = no clear call, values can overlap the other calls; inactive = below about 31%
Each line names hits and unclear results; the compound was inactive in the other large screens. Most compounds without a hit are left out; they make up all but 2.6% or so of the library.

Cc1nc2ccc(NC(=O)Cc3cccs3)cc2s1	Wnt act 61, esBAF inh 71, MITF act 88 (no result: XiGFP reactiv)
CCCC(=O)Nc1ccc2c(c1)C(=O)N(C)[C@@H]1CC[C@@H](CC(=O)NCC3CC3)O[C@H]1CO2	none (no result: Wnt act, MITF act, Vif imaging)
COc1ccc2c(c1)c(=O)oc1cc(OCC(=O)NCC3CCC(C(=O)O)CC3)ccc12 (stereo not drawn)	Vif imaging 55 (no result: XiGFP reactiv)
c1ccc2oc(SCc3cn4ccccc4n3)nc2c1	Wnt act inconclusive (no result: esBAF inh, XiGFP reactiv)
Cc1cc(C)nc(NS(=O)(=O)c2ccc(NS(=O)(=O)c3ccsc3)cc2)n1	Vif imaging 74 (no result: MITF act)
CC(C)(C)c1ccc(OCc2ccc(C(=O)N3CCOCC3)o2)cc1	none
O=C(CNc1ccccc1)Nc1ccc(F)cc1	esBAF inh 52 (no result: Wnt act, XiGFP reactiv)
CCn1c2ccccc2c2nc3cc(OC)c(OC)cc3nc21	esBAF inh 49 (no result: MITF act, XiGFP reactiv)
N/C(=N\OC(=O)c1cccs1)c1ccccc1	none
CCCNC(=O)N1CC2(CCN(CC3CC3)CC2)c2c(n(C)c3cc(OC)ccc23)[C@H]1CO	none (no result: Wnt act, esBAF inh, MITF act, Vif imaging)
C#Cc1cccc(NC(=O)c2ccc(Cl)cc2Cl)c1	esBAF inh 53, MITF act 94
O=C(Nc1ccccc1)Nc1ccc2ccccc2c1	Wnt act 44, MITF act 92 (no result: esBAF inh)
CC[C@H]1CC=CC[C@H](C)Oc2ccccc2C(=O)N(C)[C@@H](Cc2ccccc2)C(=O)N1 (mixture of isomers)	none (no result: Wnt act, esBAF inh, MITF act, Vif imaging)
C[C@H](CO)N1C[C@H](C)[C@H](CN(C)C(=O)Nc2ccc3c(c2)OCO3)Oc2ccc(NC(=O)Nc3ccc(F)cc3)cc2C1=O	none (no result: Wnt act, MITF act, Vif imaging)
CCN1CCc2c(sc(NC(=O)CN3C(=O)c4ccccc4C3=O)c2C(N)=O)C1	none
Fc1ccc(COc2ccccc2C(=S)N2CCCC2)cc1	none (no result: Wnt act, esBAF inh, XiGFP reactiv, Vif imaging)
COc1ccc(C(=O)NCCNc2ccccc2[N+](=O)[O-])cc1	esBAF inh 74.3
CC1=NC(C(F)(F)F)(C(F)(F)F)C2=C(CC(C)(C)CC2=O)N1Cc1ccco1	none (no result: Wnt act, XiGFP reactiv)
Cc1cccc(NC(=O)CCSc2ccccc2)c1C	Wnt act 52 (no result: esBAF inh)
CCOc1ccc(C(=O)N2CCCC2)cc1OC	Wnt act 34 (no result: XiGFP reactiv)
CC(OC(=O)c1cccnc1)C(=O)Nc1ccc2c(c1)OCO2 (stereo not drawn)	none (no result: esBAF inh)
CC(=O)Nc1ccc2c(c1)nc1n2CCSC1	none (no result: Wnt act, XiGFP reactiv)
Cc1ccc(S(=O)(=O)Nc2c(C)nc3nc(C)[nH]n3c2=O)c(C)c1	Vif imaging 64
COc1ccc(/C(N)=N/OC(=O)c2ccc3ccccc3c2)cc1OC	none (no result: MITF act)
COC(CNC(=O)C1CCN(C(=O)c2cc3oc(C)cc3n2Cc2c(F)cccc2Cl)CC1)OC	Vif imaging 54.8 (no result: esBAF inh)
COC(=O)c1ccccc1NS(C)(=O)=O	none
CC(=O)c1ccc(NC(=O)Nc2ccccc2)cc1	esBAF inh 48 (no result: Wnt act, XiGFP reactiv)
COc1ccccc1-c1cn(CC[C@@H]2CC[C@H](NC(=O)C3CCOCC3)[C@@H](CO)O2)nn1	none (no result: Wnt act, MITF act, Vif imaging)
COc1ccc2c3c([nH]c2c1)[C@H](CO)N(Cc1cccnc1)CC31CCN(C(=O)c2cccnc2)CC1	none (no result: Wnt act, esBAF inh, MITF act, Vif imaging)
CC(=O)c1c(C)nn(-c2ccccc2)c1C	none (no result: esBAF inh, MITF act)
O=C(c1ccccc1)c1ccc2nc(-c3ccco3)c(-c3ccco3)nc2c1	Wnt act 36
O=C(CSc1nc2ccccc2[nH]1)c1ccccc1F	Wnt act inconclusive, esBAF inh 52
CCOC(=O)c1ccc(Nc2ncnc3nc[nH]c23)cc1	Wnt act 56, MITF act 121 (no result: XiGFP reactiv)
COc1ccc(NC(=O)N(C)C[C@@H]2Oc3ncc(C#CCN(C)C)cc3C(=O)N([C@@H](C)CO)C[C@H]2C)cc1	none (no result: Wnt act, MITF act, Vif imaging)
COc1ccccc1-c1cc(C(=O)NCCc2ccccc2)no1	esBAF inh 60 (no result: MITF act, XiGFP reactiv)
C=C(C)n1c(=O)n(Cc2ccc(C)cc2)c2ccccc21	Vif imaging 69
Cc1cc(C)c2nc(N3CCC(C(=O)N4CCCC4)CC3)sc2c1	none (no result: XiGFP reactiv)
O=C(Nc1ccc2oc(-c3ccccc3)nc2c1)c1ccncc1	esBAF inh 54 (no result: Wnt act, XiGFP reactiv)
Cc1nn(-c2ccccc2)c(C)c1C(=O)NCCc1ccccc1	MITF act 88
CCCCOc1ccc(-c2ncc(Cl)cn2)cc1	esBAF inh 86, MITF act 105 (no result: XiGFP reactiv)
O=C(c1cc2c(s1)-c1ccccc1OC2)N1CCc2ccccc2C1	none
Cc1ccc(C(=O)OC(C)C(=O)Nc2ccc3c(c2)OCO3)c(O)c1 (stereo not drawn)	esBAF inh 50.0
O=C(Nc1ccc(-c2noc(CCc3ccccc3)n2)cc1)c1cccnc1	esBAF inh 49 (no result: Wnt act, XiGFP reactiv)
CCC(=O)Nc1ccc2c(c1)Cc1cc([N+](=O)[O-])ccc1-2	Wnt act 48, esBAF inh 81, MITF act 93
COc1ccc(C[C@@H]2CCn3cc(nn3)COCCCNC2=O)cc1	none (no result: Wnt act, esBAF inh, MITF act, Vif imaging)
CC(C)C#Cc1ccc([C@H]2[C@@H](CO)N3C(=O)CN(C(=O)Cc4cccnc4)C[C@@H]23)cc1	none (no result: Wnt act, esBAF inh, MITF act, Vif imaging)
O=C(NCc1ccccc1)C1=C[C@@H](c2ccc3c(c2)OCO3)C[C@@H](OCCCCO)O1	none
COc1ccc(CN(C)C[C@H]2Oc3ccc(NC(=O)C4CC4)cc3C(=O)N([C@@H](C)CO)C[C@@H]2C)cc1	none (no result: Wnt act, MITF act, Vif imaging)
Cc1ccc(-c2nnc(N)o2)cc1	none (no result: Wnt act, esBAF inh, XiGFP reactiv)
O=C(O)c1cccc(NC(=O)c2cccc(S(=O)(=O)N3CCCCC3)c2)c1	none (no result: Wnt act, XiGFP reactiv)
COc1ccccc1CNC(=O)c1ccc(Cl)c(NC2=NC3CS(=O)(=O)CC3S2)c1 (stereo not drawn)	Vif imaging 60 (no result: MITF act)
C[C@@H]1CCCCO[C@H](CN(C)S(=O)(=O)c2ccccc2)[C@H](C)CN([C@@H](C)CO)C(=O)c2cc(NC(=O)Cc3ccccc3)ccc2O1	none (no result: Wnt act, MITF act, Vif imaging)
CCCn1c(C)cc(C(=O)CN2C(=O)c3ccccc3C2=O)c1C	Wnt act 43 (no result: esBAF inh)
O=C(N[C@H]1CC[C@H](CCNC(=O)c2cnccn2)O[C@@H]1CO)c1ccc2c(c1)OCO2	none (no result: Wnt act, MITF act, Vif imaging)
O=C(Nc1ccc(N2CCCC2)cc1)c1cccc(Cl)c1	Wnt act 33, MITF act 102
CCOc1cc2c(C#N)c(N3CCCCC3)nc(N)c2c(N)n1	esBAF inh 54 (no result: Wnt act, XiGFP reactiv, Vif imaging)
CCCN1CCC(=O)N([C@H](CSc2ccc(C)cc2)CC(C)C)CC1	esBAF inh 46, MITF act 98
Cc1ccc(S(=O)(=O)Nc2ccc3c(c2)C(=O)N([C@@H](C)CO)C[C@@H](C)[C@H](CN(C)Cc2ccc(C(=O)Nc4ccccc4N)cc2)O3)cc1	none (no result: Wnt act, esBAF inh, MITF act, Vif imaging)
COc1cccc(-c2ccc([C@@H]3[C@@H](CO)N4C(=O)CN(C(=O)NC(C)C)C[C@H]34)cc2)c1	none (no result: Wnt act, esBAF inh, MITF act, Vif imaging)
CS(=O)(=O)N1CC2(C1)[C@@H](c1ccccc1)[C@H](CO)N2Cc1ccc(F)cc1	none (no result: Wnt act, esBAF inh, MITF act, Vif imaging)
